Reference: ChEMBL document CHEMBL1125337, “Synthesis and antibacterial activity of a series of basic amides of teicoplanin and deglucoteicoplanin with polyamines” (J Med Chem, 1992)
Converted amounts (≈) assume the structure as drawn.

Experiments:
[1] = test system: Staphylococcus epidermidis; experiment: Minimum inhibitory concentration against Staphylococcus epidermidis ATCC 12228; format: functional
Outline: (§1)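 MIC (µg/mL) by microbroth dilution in Iso-Sensitest broth; final inoculum 10^4 cfu/mL; 24 h at 37 °C in air.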

Streptococcus pneumoniae = experiment: Minimum inhibitory concentration against Streptococcus pneumoniae L 44; format: functional
Outline: (§2)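 MIC (µg/mL) by microbroth dilution in Todd-Hewitt broth, final inoculum 10^4 cfu/mL, incubated 24 h at 37 °C in air.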

[2] = test system: Staphylococcus haemolyticus; experiment: Minimum inhibitory concentration against Staphylococcus haemolyticus L 602; format: functional; outline: as §1
Staphylococcus aureus = experiment: Minimum inhibitory concentration against Staphylococcus aureus L 165; format: functional; outline: as §1
Streptococcus pyogenes = experiment: Minimum inhibitory concentration against Streptococcus pyogenes L 49; format: functional; outline: as §2
[3] = Association constant to Ac2-L-Lys-D-Ala-D-Ala determined at pH 9; Value ranges from (9.5E4-3.5E5)
Enterococcus faecalis = experiment: Minimum inhibitory concentration against Enterococcus faecalis ATCC 7080; format: functional
Outline: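 Microbroth dilution MIC (µg/mL), final inoculum 10^4 cfu/mL, incubated 24 h at 37 °C in air.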

Escherichia coli = experiment: Minimum inhibitory concentration against Escherichia coli L 47; format: functional; outline: as §1
Proteus vulgaris = experiment: Minimum inhibitory concentration against Proteus vulgaris ATCC 881; format: functional; outline: as §1
Pseudomonas aeruginosa = experiment: Minimum inhibitory concentration against Pseudomonas aeruginosa ATCC 10145; format: functional; outline: as §1

| MIC [1] [µg/mL] | MIC (Streptococcus pneumoniae) [µg/mL] | MIC (Staphylococcus aureus) [µg/mL] | MIC (Streptococcus pyogenes) [µg/mL] | Ka [3] [M⁻¹] | MIC (Enterococcus faecalis) [µg/mL] | MIC (Escherichia coli) [µg/mL] | MIC (Proteus vulgaris) [µg/mL] | MIC (Pseudomonas aeruginosa) [µg/mL] | SMILES | MIC [2] [µg/mL] |
| --- | --- | --- | --- | --- | --- | --- | --- | --- | --- | --- |
| 0.25 (≈ 0.125 µM) | 0.125 (≈ 0.0627 µM) | 1 (≈ 0.502 µM) | 0.125 (≈ 0.0627 µM) | 350000 | 0.5 (≈ 0.251 µM) | – | – | – | CC(=O)N[C@@H]1[C@H](O[C@@H]2c3ccc(c(Cl)c3)Oc3cc4cc(c3O[C@@H]3O[C@@H](CO)[C@@H](O)[C@H](O)[C@@H]3NC(=O)CCCCCCC(C)C)Oc3ccc(cc3Cl)C[C@H]3NC(=O)[C@H](N)c5ccc(O)c(c5)Oc5cc(O)cc(c5)[C@H](NC3=O)C(=O)N[C@H]4C(=O)N[C@H]3C(=O)N[C@@H]2C(=O)N[C@H](C(=O)NCCCNCCCN)c2cc(O)cc(O[C@H]4O[C@H](CO)[C@@H](O)[C@@H](O)[C@@H]4O)c2-c2cc3ccc2O)O[C@@H](CO)[C@@H](O)[C@@H]1O | 2 (≈ 1 µM) |
| 0.063 (≈ 0.0447 µM) | 0.125 (≈ 0.0888 µM) | 0.063 (≈ 0.0447 µM) | 0.063 (≈ 0.0447 µM) | – | 0.125 (≈ 0.0888 µM) | 8 (≈ 5.68 µM) | 128 (≈ 90.9 µM) | 32 (≈ 22.7 µM) | CN(C)CCCN1CCCCN(C(=O)[C@H]2NC(=O)[C@H]3NC(=O)[C@H](NC(=O)[C@@H]4NC(=O)[C@H]5NC(=O)[C@@H](Cc6ccc(c(Cl)c6)Oc6cc4cc(c6O)Oc4ccc(cc4Cl)[C@H]3O)NC(=O)[C@H](N)c3ccc(O)c(c3)Oc3cc(O)cc5c3)c3ccc(O)c(c3)-c3c(O)cc(O)cc32)CCCC1 | – |
| 0.032 (≈ 0.0227 µM) | 0.125 (≈ 0.0886 µM) | 0.125 (≈ 0.0886 µM) | 0.125 (≈ 0.0886 µM) | – | 0.125 (≈ 0.0886 µM) | 32 (≈ 22.7 µM) | > 128 | 128 (≈ 90.7 µM) | CCN(CC)CCN(CCCN)CCCNC(=O)[C@H]1NC(=O)[C@H]2NC(=O)[C@H](NC(=O)[C@@H]3NC(=O)[C@H]4NC(=O)[C@@H](Cc5ccc(c(Cl)c5)Oc5cc3cc(c5O)Oc3ccc(cc3Cl)[C@H]2O)NC(=O)[C@H](N)c2ccc(O)c(c2)Oc2cc(O)cc4c2)c2ccc(O)c(c2)-c2c(O)cc(O)cc21 | 0.125 (≈ 0.0886 µM) |
| 0.125 (≈ 0.059 µM) | 0.063 (≈ 0.0297 µM) | 0.25 (≈ 0.118 µM) | 0.063 (≈ 0.0297 µM) | 350000 | 0.125 (≈ 0.059 µM) | – | – | – | CC(=O)N[C@@H]1[C@H](O[C@@H]2c3ccc(c(Cl)c3)Oc3cc4cc(c3O[C@@H]3O[C@@H](CO)[C@@H](O)[C@H](O)[C@@H]3NC(=O)CCCCCCC(C)C)Oc3ccc(cc3Cl)C[C@H]3NC(=O)[C@H](N)c5ccc(O)c(c5)Oc5cc(O)cc(c5)[C@H](NC3=O)C(=O)N[C@H]4C(=O)N[C@H]3C(=O)N[C@@H]2C(=O)N[C@H](C(=O)N2CCNCCNCCNCCNCCNCC2)c2cc(O)cc(O[C@H]4O[C@H](CO)[C@@H](O)[C@@H](O)[C@@H]4O)c2-c2cc3ccc2O)O[C@@H](CO)[C@@H](O)[C@@H]1O | 8 (≈ 3.77 µM) |
| 0.125 (≈ 0.0614 µM) | 0.125 (≈ 0.0614 µM) | 0.25 (≈ 0.123 µM) | 0.063 (≈ 0.0309 µM) | 350000 | 0.125 (≈ 0.0614 µM) | – | – | – | CC(=O)N[C@@H]1[C@H](O[C@@H]2c3ccc(c(Cl)c3)Oc3cc4cc(c3O[C@@H]3O[C@@H](CO)[C@@H](O)[C@H](O)[C@@H]3NC(=O)CCCCCCC(C)C)Oc3ccc(cc3Cl)C[C@H]3NC(=O)[C@H](N)c5ccc(O)c(c5)Oc5cc(O)cc(c5)[C@H](NC3=O)C(=O)N[C@H]4C(=O)N[C@H]3C(=O)N[C@@H]2C(=O)N[C@H](C(=O)NCCCNCCNCCCN)c2cc(O)cc(O[C@H]4O[C@H](CO)[C@@H](O)[C@@H](O)[C@@H]4O)c2-c2cc3ccc2O)O[C@@H](CO)[C@@H](O)[C@@H]1O | 0.125 (≈ 0.0614 µM) |
| 0.125 (≈ 0.061 µM) | 0.063 (≈ 0.0307 µM) | 0.125 (≈ 0.061 µM) | 0.063 (≈ 0.0307 µM) | 350000 | 0.125 (≈ 0.061 µM) | – | – | – | CC(=O)N[C@@H]1[C@H](O[C@@H]2c3ccc(c(Cl)c3)Oc3cc4cc(c3O[C@@H]3O[C@@H](CO)[C@@H](O)[C@H](O)[C@@H]3NC(=O)CCCCCCC(C)C)Oc3ccc(cc3Cl)C[C@H]3NC(=O)[C@H](N)c5ccc(O)c(c5)Oc5cc(O)cc(c5)[C@H](NC3=O)C(=O)N[C@H]4C(=O)N[C@H]3C(=O)N[C@@H]2C(=O)N[C@H](C(=O)NCCCN(CCCN)CCCN)c2cc(O)cc(O[C@H]4O[C@H](CO)[C@@H](O)[C@@H](O)[C@@H]4O)c2-c2cc3ccc2O)O[C@@H](CO)[C@@H](O)[C@@H]1O | 2 (≈ 0.976 µM) |
| 0.063 (≈ 0.0302 µM) | 0.125 (≈ 0.0598 µM) | 0.125 (≈ 0.0598 µM) | 0.063 (≈ 0.0302 µM) | 350000 | 0.125 (≈ 0.0598 µM) | – | – | – | CC(=O)N[C@@H]1[C@H](O[C@@H]2c3ccc(c(Cl)c3)Oc3cc4cc(c3O[C@@H]3O[C@@H](CO)[C@@H](O)[C@H](O)[C@@H]3NC(=O)CCCCCCC(C)C)Oc3ccc(cc3Cl)C[C@H]3NC(=O)[C@H](N)c5ccc(O)c(c5)Oc5cc(O)cc(c5)[C@H](NC3=O)C(=O)N[C@H]4C(=O)N[C@H]3C(=O)N[C@@H]2C(=O)N[C@H](C(=O)N2CCCCN(CCCN(C)C)CCCC2)c2cc(O)cc(O[C@H]4O[C@H](CO)[C@@H](O)[C@@H](O)[C@@H]4O)c2-c2cc3ccc2O)O[C@@H](CO)[C@@H](O)[C@@H]1O | 0.5 (≈ 0.239 µM) |
